# How the values were obtained:
# [1] = Inhibition of murine p100/p85 PI3-K (phosphatidylinositol 3-kinase); parameters: species or system Mus musculus
# [2] = target: Serine/threonine-protein kinase AKT (Homo sapiens, UniProt P31751+Q9Y243+P31749); assay: Inhibition of Akt (proto-oncogenic serine/threonine PKB) kinase; assay type: protein assay
# [3] = test system: HeLa; assay: Tested in vitro for their inhibitory activity against Hela(cervical) cell line; assay type: functional, cell-based; conditions: Homo sapiens
# How it was run: (§1)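 Cells were seeded at 30 000 per well in DMEM with 10% FBS, and drugs were added 16 h later. Growth continued for 3 days in DMEM/10% FBS with or without a range of drug concentrations. Cells were then counted on a hemocytometer to give growth-inhibition IC50.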
# [4] = test system: PC-3; assay: Tested in vitro for their inhibitory activity against PC-3(prostate) cell line.; assay type: functional, cell-based; conditions: Homo sapiens; how it was run: as §1
# [5] = test system: HT-29; assay: Tested in vitro for their inhibitory activity against HT-29 (colon) cell line; assay type: functional, cell-based; conditions: Homo sapiens; how it was run: as §1
# [6] = test system: MCF7; assay: Tested in vitro for their inhibitory activity against MCF-7(breast) cell line; assay type: functional, cell-based; conditions: Homo sapiens; how it was run: as §1
Structure (SMILES),IC50 [1] [µM],IC50 [2] [µM],IC50 [3] [µM],IC50 [4] [µM],IC50 [5] [µM],IC50 [6] [µM]
CCCCCCCCCCCCCCCCCCOC[C@H](COC(=O)O[C@H]1[C@@H](O)[C@@H](O)[C@H](O)C[C@H]1O)OC,15.5,12.5,30,7,2.5,12
CCCCCCCCCCCCCCCCCCOC[C@H](COP(=O)(O)O[C@@H]1[C@H](O)[C@H](CO)[C@@H](O)[C@H](O)[C@@H]1O)OC,31,7.8,1,4,4.5,5
CCCCCCCCCCCCCCCCCCOC[C@H](COP(=O)(O)O[C@@H]1[C@H](O)[C@@H](CO)[C@@H](O)[C@H](O)[C@@H]1O)OC,18.5,9.1,7.5,2,7.5,2
CCCCCCCCCCCCCCCCCCOC[C@H](COC(=O)O[C@@H]1[C@H](O)[C@@H](CO)[C@@H](O)[C@H](O)[C@@H]1O)OC,21.3,32,> 20,10,12,12.5

# More lines, in order of falling IC50 [1], values ahead:
IC50 [1] [µM],IC50 [2] [µM],IC50 [3] [µM],IC50 [4] [µM],IC50 [5] [µM],IC50 [6] [µM],Structure (SMILES)
83,5,2.5,2,10,1.2,CCCCCCCCCCCCCCCCCCOC[C@H](COC(=O)O[C@@H]1[C@H](O)[C@H](CO)[C@@H](O)[C@H](O)[C@@H]1O)OC
14.8,,7,,,7.2,CCCCCCCCCCCCCCCCCCOC[C@H](COP(=O)(O)O[C@H]1[C@@H](O)[C@@H](O)[C@H](O)C[C@H]1O)OC

# Reference: ChEMBL document CHEMBL1133107, “3-(Hydroxymethyl)-bearing phosphatidylinositol ether lipid analogues and carbonate surrogates block PI3-K, Akt, and cancer cell growth” (J Med Chem, 2000)
